Measurements taken from ChEMBL document CHEMBL1143101, “Understanding the cardioprotective effects of flavonols: discovery of relaxant flavonols without antioxidant activity” (J Med Chem, 2008).

Columns and labels:
Aorta [1] = assay: Vascular activity in KPSS precontracted Sprague-Dawley rat thoracic aorta assessed as endothelium dependent relaxation; assay type: functional, tissue-based; design: Activity: concentration or dose not given beside the values; settings: for EC50: Rattus norvegicus, Sprague-Dawley, Thoracic aorta
Aorta [2] = assay: Antioxidant activity in Sprague-Dawley rat thoracic aorta assessed as superoxide levels at 10 uM by lucigenin-enhanced chemiluminescence assay relative to control; assay type: functional
Method in brief: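 Male Sprague-Dawley aortic rings incubated 45 min at 37 °C, pH 7.4, in Krebs-HEPES with DETCA 3 mM (inactivates SOD), NADPH 100 µM and flavonol 10 µM (DMSO 1%). Rings then moved to wells containing lucigenin 50 µM and NADPH 100 µM, and photon emission counted. Counts normalized to dry tissue weight (dried 48 h, 65 °C), expressed as % of vehicle; n = rats.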

Aorta [3] = assay: DPPH scavenging activity in Sprague-Dawley rat thoracic aorta at 100 uM relative to control; assay type: functional
Method in brief: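 Cell-free DPPH radical scavenging. Flavonol in DMSO mixed 1:1 with 0.1 mM DPPH in methanol, 10 min at room temperature in the dark, absorbance read at 560 nm. Level = (A flavonol/A DPPH) × 100, as % of vehicle.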

Aorta [4] = assay: Vasorelaxant activity against U46619-induced contraction in endothelium-intact Sprague-Dawley rat thoracic aorta; assay type: functional, tissue-based; design: Activity: scale not given: the % may be the effect or the level left; settings: for EC50: Rattus norvegicus, Sprague-Dawley, Thoracic aorta
Aorta [5] = assay: Vasorelaxant activity against U46619-induced contraction in endothelium-denuded Sprague-Dawley rat thoracic aorta; assay type: functional, tissue-based; design: Activity: scale not given: the % may be the effect or the level left; settings: for EC50: Rattus norvegicus, Sprague-Dawley, Thoracic aorta
Aorta [6] = assay: Vasorelaxant activity against KCl-induced contraction in endothelium-intact Sprague-Dawley rat thoracic aorta; assay type: functional, tissue-based; design: Activity: scale not given: the % may be the effect or the level left; settings: for EC50: Rattus norvegicus, Sprague-Dawley, Thoracic aorta
Aorta [7] = assay: Vasorelaxant activity against KCl-induced contraction in endothelium-denuded Sprague-Dawley rat thoracic aorta; assay type: functional, tissue-based; design: Activity: scale not given: the % may be the effect or the level left; settings: for EC50: Rattus norvegicus, Sprague-Dawley, Thoracic aorta
Aorta [8] = assay: Effect on acetylcholine-induced vasorelaxation in pyrogallol exposed Sprague-Dawley rat thoracic aorta; assay type: functional, tissue-based; design: Activity: scale not given: the % may be the effect or the level left; settings: for EC50: Rattus norvegicus, Sprague-Dawley, Thoracic aorta
Method in brief: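 Endothelium-intact male Sprague-Dawley aortic rings in organ baths with nifedipine 30 nM. Pretreated 20 min with pyrogallol 30 µM, alone or with flavonol 30 µM (15% DMSO/85% methanol), or vehicle. Rings precontracted with U46619 1–10 nM to about 50% of the 123 mM KCl response, then cumulative acetylcholine curves run. Relaxation given as % of precontraction; mean ± SEM, n = rats.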

Aorta [9] = assay: Effect on acetylcholine-induced vasorelaxation in xanthine/xanthine oxidase exposed Sprague-Dawley rat thoracic aorta; assay type: functional, tissue-based; design: Activity: scale not given: the % may be the effect or the level left; settings: for EC50: Rattus norvegicus, Sprague-Dawley, Thoracic aorta
Method in brief: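 Aortic rings incubated with xanthine oxidase 0.016 U/mL for 30 min, then flavonol 30 µM for 20 min, then xanthine 100 µM for 10 min. Rings then precontracted with U46619 and cumulative acetylcholine concentration-response curves recorded. Relaxation given as % of U46619 precontraction; mean ± SEM, n = rats.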

| EC50 (Aorta [1]) [µM] | EC50 (Aorta [4]) [µM] | EC50 (Aorta [5]) [µM] | EC50 (Aorta [6]) [µM] | EC50 (Aorta [7]) [µM] | EC50 (Aorta [8]) [µM] | EC50 (Aorta [9]) [µM] | SMILES | Activity (Aorta [1]) [%] | Activity (Aorta [2]) [%] | Activity (Aorta [3]) [%] | Activity (Aorta [4]) [%] | Activity (Aorta [5]) [%] | Activity (Aorta [6]) [%] | Activity (Aorta [7]) [%] | Activity (Aorta [8]) [%] | Activity (Aorta [9]) [%] |
| --- | --- | --- | --- | --- | --- | --- | --- | --- | --- | --- | --- | --- | --- | --- | --- | --- |
| 16.6 | – | – | – | – | – | – | O=c1c(O)c(-c2ccc(O)c(C(F)(F)F)c2)oc2ccccc12 | 77 | 109 | 26 | – | – | – | – | – | – |
| 7.08 | 3.02 | 3.72 | 7.76 | 8.91 | – | – | COc1cccc(-c2oc3ccccc3c(=O)c2O)c1 | 79 | 74 | 71 | 101 | 93 | 87 | 86 | – | – |
| 74.1 | – | – | – | – | – | – | Cc1cccc(-c2oc3ccccc3c(=O)c2O)c1 | 37 | 85 | 80 | – | – | – | – | – | – |
| 4.68 | 1.66 | 3.16 | 5.13 | 5.5 | – | – | O=c1c(O)c(-c2ccc(O)cc2)oc2ccccc12 | 99 | 74 | 32 | 100 | 102 | 95 | 92 | – | – |
| 4.47 | 0.871 | 1.66 | 4.79 | 5.62 | 0.275 | 0.0891 | COc1cc(-c2oc3ccccc3c(=O)c2O)ccc1O | 98 | 106 | 24 | 101 | 100 | 100 | 93 | 42 | 62 |
| 5.01 | 1.35 | 3.02 | 5.5 | 6.31 | 0.0646 | 0.055 | O=c1c(O)c(-c2ccc(O)c(O)c2)oc2ccccc12 | 102 | 27 | 36 | 101 | 100 | 100 | 100 | 81 | 84 |
| 7.59 | – | – | – | – | – | – | O=c1c(O)c(-c2ccccc2)oc2ccccc12 [FLAVONOL] | 91 | 70 | 83 | – | – | – | – | – | – |
| 3.24 | – | – | – | – | – | – | O=c1c(O)c(-c2cccc(O)c2)oc2ccccc12 | 98 | 78 | 87 | – | – | – | – | – | – |

The next lines start with the compound.

| SMILES | EC50 (Aorta [1]) [µM] | EC50 (Aorta [4]) [µM] | EC50 (Aorta [5]) [µM] | EC50 (Aorta [6]) [µM] | EC50 (Aorta [7]) [µM] | EC50 (Aorta [8]) [µM] | EC50 (Aorta [9]) [µM] | Activity (Aorta [1]) [%] | Activity (Aorta [2]) [%] | Activity (Aorta [3]) [%] | Activity (Aorta [4]) [%] | Activity (Aorta [5]) [%] | Activity (Aorta [6]) [%] | Activity (Aorta [7]) [%] | Activity (Aorta [8]) [%] | Activity (Aorta [9]) [%] |
| --- | --- | --- | --- | --- | --- | --- | --- | --- | --- | --- | --- | --- | --- | --- | --- | --- |
| Cc1ccc(-c2oc3ccccc3c(=O)c2O)cc1 | – | – | – | – | – | – | – | 13 | 101 | 76 | – | – | – | – | – | – |
| Cc1cc(-c2oc3ccccc3c(=O)c2O)ccc1O | 4.37 | – | – | – | – | – | – | 98 | 105 | 25 | – | – | – | – | – | – |
| CC(C)(C)c1cc(-c2oc3ccccc3c(=O)c2O)ccc1O | 4.68 | – | – | – | – | – | – | 38 | 108 | 26 | – | – | – | – | – | – |
| O=c1c(O)c(-c2ccc(Cl)cc2)oc2ccccc12 | 8.13 | – | – | – | – | – | – | 37 | 100 | 93 | – | – | – | – | – | – |
| O=c1c(O)c(-c2ccc(O)c(Br)c2)oc2ccccc12 | 2.51 | – | – | – | – | – | – | 100 | 96 | 23 | – | – | – | – | – | – |
| COc1ccc(-c2oc3ccccc3c(=O)c2O)cc1 | – | – | – | – | – | – | – | 16 | 89 | 51 | – | – | – | – | – | – |
| O=c1c(O)c(-c2cccc(C(F)(F)F)c2)oc2ccccc12 | 115 | – | – | – | – | – | – | 23 | 80 | 89 | – | – | – | – | – | – |
| O=c1c(O)c(-c2ccc(C(F)(F)F)cc2)oc2ccccc12 | – | – | – | – | – | – | – | 6 | 85 | 90 | – | – | – | – | – | – |
| O=c1c(O)c(-c2cccc(Cl)c2)oc2ccccc12 | 6.76 | – | – | – | – | – | – | 53 | 75 | 87 | – | – | – | – | – | – |
| CC(C)(C)c1ccc(-c2oc3ccccc3c(=O)c2O)cc1 | – | – | – | – | – | – | – | 10 | 111 | 71 | – | – | – | – | – | – |
